# Source: publication PMC9682045 (Biochemistry and Biophysics Reports, 2022)
# “And” between values parts separate entries of the source, which are not always exact repeats. Equal entries are not always repeated.
# Legend:
# [1] = Cytotoxicity in the HCoV 229E CPE assay; format: cell-based; conditions: human, MRC5 cells, not infected
# Outline: (§1)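 Uninfected MRC5 human fetal lung fibroblasts seeded at 20,000 cells/well; test compound in cell assay medium as 3-fold serial dilutions to 8 concentrations, duplicate wells. Untreated cell controls run in parallel. Cytotoxicity expressed as percentage viability, with CC50 derived from this.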
# [2] = Cytotoxicity in the HCoV 229E qPCR assay; format: cell-based; conditions: human, MRC5 cells, not infected
# Outline: as §1
# [3] = test system: HCoV 229E; experiment: HCoV 229E qPCR assay in MRC5 cells; format: cell-based, human coronavirus 229E; conditions: read-out: HCoV 229E qPCR assay EC50, 200 TCID50, 2 days, viral RNA
# Outline: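 MRC5 human fetal lung fibroblasts seeded at 20,000 cells/well received test compound (3-fold serial dilutions to 8 concentrations, duplicate wells) in cell assay medium and were infected with 200 TCID50 HCoV 229E. Viral RNA was quantified by qPCR following a previously published protocol. Uninfected untreated and infected untreated controls ran in parallel. Percentage inhibition was recorded; EC50 is the concentration giving 50% of maximal effect.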
# [4] = a patient with MS; cited from earlier work
# [5] = test system: COVID-19-related lethality; conditions: meta-regression, patients with MS and COVID-19, N = 5634, P = 0.035; cited from earlier work
Structure (SMILES),CC50 at 3 days [1],CC50 at 2 days [2],EC50 [3],plasma concentration [4],protective effect on COVID-19-related lethality (β) [5]
"Cc1oncc1C(=O)Nc1ccc(C(F)(F)F)cc1 [Leflunomide, leflunomide]",> 100 µM,> 100 µM,–,–,–
"CCC(CC)COC(=O)[C@H](C)N[P@](=O)(OC[C@H]1O[C@@](C#N)(c2ccc3c(N)ncnn23)[C@H](O)[C@@H]1O)Oc1ccccc1 [Remdesivir (blinded), remdesivir]",> 100 µM,> 100 µM,< 0.046 µM,–,–
"C/C(O)=C(\C#N)C(=O)Nc1ccc(C(F)(F)F)cc1 [Teriflunomide, teriflunomide]",> 100 µM,> 100 µM,–,130 μM and 35 mg/L,−0.11
